iPSC survival up: enhancers of human iPSC single-cell survival. AID 602274. hiPSC single-cell survival, ATPlite luminescence; 100% = ROCK inhibitor wells, 0% = DMSO. actives 0.044% (n = 360,000). survival enhancement, % at 20 µM; in the data active = survival enhancement above about 18%;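 also: cells exposed to compounds for 16 hours before the ATP read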
A3A deaminase: human APOBEC3A DNA deaminase inhibition; P31941; recombinant A3A, FAM/TAMRA ssDNA deamination fluorescence; inhibition, % at 20 µM; actives 0.41% (n = 330,000); AID 493011;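 active = at least 40% inhibition at 20 µM here, with at most 30% in a related deaminase screen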
Target sequence (P31941 whole entry, looked up): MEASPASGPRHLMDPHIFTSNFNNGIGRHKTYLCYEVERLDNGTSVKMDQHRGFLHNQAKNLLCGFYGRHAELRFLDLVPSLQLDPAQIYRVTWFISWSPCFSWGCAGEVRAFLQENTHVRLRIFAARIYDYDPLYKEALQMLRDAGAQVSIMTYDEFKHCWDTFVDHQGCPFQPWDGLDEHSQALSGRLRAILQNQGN
PfGluPho inh: PfG6PD (Plasmodium falciparum) enzyme inhibition; PfGluPho enzyme, NADPH resazurin-diaphorase fluorescence; inhibition, % at 20 µM; actives 0.78% (n = 350,000); AID 504690;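 active = inhibition reaching at least a set limit at 20 µM in the primary screen, cut at about 59% in these data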
APOBEC3G inh: blocks human APOBEC3G single-stranded DNA deamination | inhibition, % at 20 µM | actives 0.28% (n = 330,000) | recombinant A3G, ssDNA deamination FAM/TAMRA fluorescence | AID 493012;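 active = inhibition of at least 40% at 20 µM, with no more than 30% in the related APOBEC3A deaminase screen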
Target sequence (Q9HC16 whole entry, looked up): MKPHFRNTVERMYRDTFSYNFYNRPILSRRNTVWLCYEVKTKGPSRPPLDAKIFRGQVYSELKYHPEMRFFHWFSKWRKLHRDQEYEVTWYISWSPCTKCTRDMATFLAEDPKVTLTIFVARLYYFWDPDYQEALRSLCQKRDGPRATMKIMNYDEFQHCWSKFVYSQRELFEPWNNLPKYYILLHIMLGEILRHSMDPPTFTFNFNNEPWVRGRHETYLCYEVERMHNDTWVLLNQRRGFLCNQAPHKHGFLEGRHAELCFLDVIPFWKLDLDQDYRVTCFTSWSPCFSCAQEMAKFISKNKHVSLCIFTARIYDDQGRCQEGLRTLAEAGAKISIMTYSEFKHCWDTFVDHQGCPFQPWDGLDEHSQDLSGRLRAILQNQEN
HKDC1 inh: inhibitors of human hexokinase HKDC1; Q2TB90; recombinant HKDC1, G6PDH/diaphorase resazurin coupled fluorescence; inhibition, % at 20 µM; actives 0.16% (n = 340,000); AID 493160;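 active = inhibition above about 35% when tested at 20 µM, limit read from the data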
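Material – in-house recombinant HK5 (HKDC1) enzyme · Quantity – HKDC1 at 5 µg/mL · Buffer or medium – pH 8.0 Tris buffer with 10 mM MgCl2 · Reagent – glucose with 1 mM ATP · Dosing – single 20 µM dose · Times – reaction time 90 min, room temperature, protected from light · Technique – resorufin fluorescence at 613 nm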
HKDC1 act conf2: HKDC1 (human) activation, single-dose confirmed | shares compounds with HKDC1 inh | recombinant HKDC1, G6PDH/diaphorase resazurin fluorescence; active compounds read low | inhibition, % at 20 µM | actives 14% (n = 740) | AID 504708;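 active = inhibition at or below a set negative limit, negative inhibition meaning the enzyme was activated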
PfGluPho conf: PfG6PD inhibition, single-dose confirmed. actives 34% (n = 2,400). recombinant PfGluPho, NADPH-diaphorase-resazurin fluorescence. shares compounds with PfGluPho inh. inhibition, % at 20 µM;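 active = inhibition of at least 50% at 20 µM in any single replicate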
Diaphorase 10uM: counter-screen for P. falciparum G6PD inhibitors: diaphorase inhibitors, oxidizers; shares compounds with PfGluPho inh; diaphorase-coupled resazurin reduction, fluorescence, NADPH 10 uM; inhibition, % at 20 µM; actives 39% (n = 820); AID 504862;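 active = average inhibition reaching 50% or more with the compound at 20 µM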;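 also: resorufin red fluorescence formed as diaphorase reduces resazurin using NADPH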
Diaphorase 30uM: inhibits diaphorase or oxidizes, flagging false PfG6PD hits | inhibition, % at 20 µM | AID 504863 | shares compounds with PfGluPho inh | Diaphorase/resazurin coupled assay, resorufin fluorescence, 30 uM NADPH | actives 29% (n = 820);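 active = inhibition averaging 50% or more, tested at 20 µM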
Large screens that a line does not name were inactive (follow-up assays come after a bar, where shown). In the library only some 1.4% were active in any assay of this set; here they are far more common.

COc1cc(/C=C2\SC(c3ccc(C)cc3)=NC2=O)cc(OC)c1O	PfGluPho inh 75, HKDC1 inh 48 | HKDC1 act conf2 inactive | PfGluPho conf 53 | Diaphorase 10uM inactive | Diaphorase 30uM inactive
Cc1cc(O)c(-c2cc(O)c(C)cc2O)cc1O	PfGluPho inh 111.5, APOBEC3G inh 85.5, HKDC1 inh 44.7 | HKDC1 act conf2 inactive | PfGluPho conf 109.7 | Diaphorase 10uM 72.6 | Diaphorase 30uM inactive
Cc1cc(C)c2c(=N)c3ccccc3n(CCCCCCCCn3c4ccccc4c(=N)c4c(C)cc(C)nc43)c2n1	PfGluPho inh 76, HKDC1 inh 74 (no result: A3A deaminase, APOBEC3G inh) | HKDC1 act conf2 inactive | PfGluPho conf 51 | Diaphorase 10uM inactive | Diaphorase 30uM inactive
COc1ccc(OC)c(/C=C/c2[nH]c(=O)[nH]c(=O)c2[N+](=O)[O-])c1	none
O=C(Cn1ccc([N+](=O)[O-])n1)N1CCc2ccccc21	none
COC(=O)c1cc(C)nc2c1C(=O)C(=O)C=C2N1CCOCC1	PfGluPho inh 105, HKDC1 inh 68 | HKDC1 act conf2 inactive | PfGluPho conf 101 | Diaphorase 10uM 99 | Diaphorase 30uM 103
COc1ccc(CN2C=C3C(=O)C(C)(OC(=O)C4CCCC4)C(=O)C=C3C=C2c2ccsc2)cc1 (stereo not drawn)	PfGluPho inh 67, HKDC1 inh 35 | HKDC1 act conf2 inactive | PfGluPho conf inactive
CN(C)c1ncc(C2=C(Cl)C(=O)C(N3CCCC3)=C(Cl)C2=O)s1	PfGluPho inh 90.8, HKDC1 inh 35.1 | HKDC1 act conf2 inactive | PfGluPho conf 97.8 | Diaphorase 10uM inactive | Diaphorase 30uM inactive
CC(OC(=O)c1cc(O)c2ccccc2c1O)C(=O)Nc1ccc(C(N)=O)cc1 (stereo not drawn)	PfGluPho inh 72.3, HKDC1 inh 39.0 | HKDC1 act conf2 inactive | PfGluPho conf inactive
Cc1nc(CNC(=O)C2CCC(=O)N(CCc3ccc(Cl)cc3)C2)sc1C (stereo not drawn)	none
Cc1ccc(CN(C(=O)c2csnn2)C(C(=O)NC2CCCC2)c2cccnc2)cc1 (stereo not drawn)	none
Cc1ccc(SC2=C(N(C)C)C(=O)c3ccccc3C2=O)cc1	PfGluPho inh 65, HKDC1 inh 57 (no result: A3A deaminase, APOBEC3G inh) | HKDC1 act conf2 inactive | PfGluPho conf inactive
O=C(NCc1ccc2c(c1)OCO2)c1ccc(Br)cc1	none
COc1cc(NC(=O)c2c(F)c(F)c(OC)c(F)c2F)ccc1NC(=O)c1cccs1	none
COC(=O)c1cc(=O)nc2sc3cc(OC)ccc3n12	none
O=C(Nc1ccc2nc(-c3ccco3)c(-c3ccco3)nc2c1)NC1CC1	PfGluPho inh 82, HKDC1 inh 50 | HKDC1 act conf2 inactive | PfGluPho conf inactive
CC1(C)Cc2ccccc2C2=NNC(=O)C2=N1	PfGluPho inh 108, HKDC1 inh 53 | HKDC1 act conf2 inactive | PfGluPho conf 94 | Diaphorase 10uM 93 | Diaphorase 30uM 93
O=C(C1=C(c2ccccc2)C(=O)c2ccccc2C1=O)c1ccccc1	PfGluPho inh 116, HKDC1 inh 58 (no result: A3A deaminase, APOBEC3G inh) | HKDC1 act conf2 inactive | PfGluPho conf 79 | Diaphorase 10uM 84 | Diaphorase 30uM 81
O=C(Nc1ccc(N2CCCC2)cc1)c1cccc(-c2cc3ccccc3oc2=O)c1	PfGluPho inh 67.6 | HKDC1 act conf2 -24.8 | PfGluPho conf 57.8 | Diaphorase 10uM inactive | Diaphorase 30uM inactive
C=CC(=O)N1C/C(=C/c2ccc(F)cc2)C(=O)/C(=C\c2ccc(F)cc2)C1	PfGluPho inh 61.9, HKDC1 inh 36.0 (no result: A3A deaminase, APOBEC3G inh) | HKDC1 act conf2 inactive | PfGluPho conf inactive
CNC(=S)NNc1nc(C)cc(C)n1	none
O=c1[nH]c(SCc2nc3ccccc3c(=O)n2-c2ccccc2)nc2ccccc12	none
CCc1ccc(S(=O)(=O)/N=C2\C=C(Nc3ccc(O)cc3)C(=O)c3ccccc32)cc1	PfGluPho inh 94.0 | HKDC1 act conf2 inactive | PfGluPho conf inactive
O=C(/C=C/c1cccs1)Nc1scc(-c2ccccc2)c1C(=O)O	PfGluPho inh 70.0, HKDC1 inh 81.2 (no result: A3A deaminase, APOBEC3G inh) | HKDC1 act conf2 inactive | PfGluPho conf inactive
CNC(=O)c1cc(C(=O)c2c(Cl)cccc2Cl)c[nH]1	none
COc1ccc(-c2ncncc2-c2csc(C)n2)c(O)c1OC	none
CN(C)Cc1cc(O)c(CN(C)C)cc1O	PfGluPho inh 78, HKDC1 inh 47 | HKDC1 act conf2 inactive | PfGluPho conf 88 | Diaphorase 10uM inactive | Diaphorase 30uM inactive
CCOC(=O)/C(=C\c1cccnc1)C(=O)c1cc(C(C)=O)c(Nc2ccccc2)s1	PfGluPho inh 66, HKDC1 inh 42 | HKDC1 act conf2 inactive | PfGluPho conf inactive
COc1ccc(S(=O)(=O)Nc2cc(SCC(=O)O)c(O)c3ccccc23)cc1	PfGluPho inh 110.4, HKDC1 inh 57.1 | HKDC1 act conf2 inactive | PfGluPho conf 95.8 | Diaphorase 10uM inactive | Diaphorase 30uM inactive
COC(=O)[C@@H](NCc1cccc(CN[C@H](C(=O)OC)c2ccccc2)c1)c1ccccc1	none
CCC(=O)N(Cc1cc(=O)[nH]c2ccccc12)c1ccc(C)cc1C	none
CCOCCn1c(=O)c2c(nc3n2CC(C)CN3CCc2ccccc2)n(C)c1=O (stereo not drawn)	none
CCc1ccc(N2C(=O)Nc3ccccc3C2(O)C(=O)N2CCN(c3ccccn3)CC2)cc1 (stereo not drawn)	none
COCCn1c(N)c(N(Cc2ccccc2)C(=O)c2ccc3ccccc3c2)c(=O)[nH]c1=O	none
COc1ccc(CCC(=O)Nc2cc(Cl)ccc2OC)cc1	none
O=C1/C(=C\c2ccc(Cl)c(Cl)c2)CN(C(=O)CCN2CCOCC2)C/C1=C/c1ccc(Cl)c(Cl)c1	PfGluPho inh 60, HKDC1 inh 61 (no result: A3A deaminase, APOBEC3G inh) | HKDC1 act conf2 inactive | PfGluPho conf inactive
COc1ccc(-c2n[nH]c(=S)n2CC(C)C)cc1	none
COC(=O)[C@]12CCCCC=C1N(Cc1ccc(Cl)cc1Cl)C(=O)[C@H](CC(=O)NCC13CC4CC(CC(C4)C1)C3)C2	none (no result: A3A deaminase, PfGluPho inh, APOBEC3G inh, HKDC1 inh)
